The source of these data is ChEMBL document CHEMBL1154351, “Aspergillusol A, an alpha-glucosidase inhibitor from the marine-derived fungus Aspergillus aculeatus” (J Nat Prod, 2009).

As a reminder, the IC50 is the concentration that inhibits the measured activity by half.

One assay deals with MOLT-3. The assay is described as follows: Cytotoxicity against human MOLT3 cells by XTT assay. It is filed as functional, cell-based. In short, it runs like this:
(§1)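 XTT read-out of viability in human MOLT-3 and HL-60 cell lines, with doxorubicin as reference drug; IC50 values determined.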
In general terms: Tetrazolium dyes change colour on reduction, which living cells bring about.

Assay [1] is described as follows: Cytotoxicity against HuCCa1 cells after 4 days by MTT assay. Type of assay: functional, cell-based. The note with it: Homo sapiens, HuCC-A1, 96 h. In short, it runs like this: (§2)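 MTT read-out of viability in human HepG2, HuCCA-1 and A549 cancer cell lines, with doxorubicin as reference drug; IC50 values determined.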
A further assay has as its system HepG2. The assay is described as follows: Cytotoxicity against human HepG2 cells after 4 days by MTT assay. It is filed as functional, cell-based. To be noted: HepG2, 96 h. In short, it runs like this:
as §2

The subject of assay [2] is A549. The experiment in a line: Cytotoxicity against human A549 cells at 240 uM after 4 days by MTT assay. It is filed as functional, cell-based.
The test system of another assay is HL-60. The experiment in a line: Cytotoxicity against human HL60 cells by XTT assay. Type of assay: functional, cell-based. The method in brief: as §1
The next assay concerns HuCC-A1. The experiment in a line: Cytotoxicity against HuCCa1 cells at 240 uM after 4 days by MTT assay. The note with it: Homo sapiens. It is filed as functional, cell-based.
Assay [3] in a line: Inhibition of Bacillus stearothermophilus alpha-glucosidase assessed as p-nitrophenol release by colorimetry. Set-up: species or system Geobacillus stearothermophilus. The method in brief:
(§3)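 Colorimetric assay with p-nitrophenyl α-D-glucoside substrate at 1.0 mM final. Enzyme at 0.1 U/mL final for S. cerevisiae α-glucosidase and 0.3 U/mL final for B. stearothermophilus α-glucosidase. Run in triplicate (n = 3), with 1-deoxynojirimycin as standard; IC50 determined.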

In a further assay the target is T1, Aromatase (Homo sapiens, UniProt P11511).
T1 sequence (P11511 whole entry): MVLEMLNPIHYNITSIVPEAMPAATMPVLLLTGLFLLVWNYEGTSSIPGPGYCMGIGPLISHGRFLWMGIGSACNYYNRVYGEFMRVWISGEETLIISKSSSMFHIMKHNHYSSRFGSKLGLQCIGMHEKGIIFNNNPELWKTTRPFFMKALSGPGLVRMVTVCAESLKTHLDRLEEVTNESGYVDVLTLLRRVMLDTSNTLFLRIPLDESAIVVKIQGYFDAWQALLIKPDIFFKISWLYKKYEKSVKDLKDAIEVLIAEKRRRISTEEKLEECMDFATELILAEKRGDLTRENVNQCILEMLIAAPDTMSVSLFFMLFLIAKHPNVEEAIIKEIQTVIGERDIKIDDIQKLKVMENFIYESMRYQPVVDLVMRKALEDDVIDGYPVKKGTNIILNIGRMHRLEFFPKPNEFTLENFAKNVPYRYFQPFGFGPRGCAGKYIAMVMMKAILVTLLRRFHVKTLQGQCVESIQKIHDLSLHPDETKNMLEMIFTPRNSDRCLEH
The experiment in a line: Inhibition of aromatase.

A short description of assay [4]: Inhibition of Saccharomyces cerevisiae alpha-glucosidase assessed as p-nitrophenol release by colorimetry. In short, it runs like this:
as §3

Assay [5] has as its system A549. The experiment in a line: Cytotoxicity against human A549 cells after 4 days by MTT assay. Type of assay: functional, cell-based. To be noted: A549, 96 h. In short, it runs like this: as §2

Molecules are shown by their SMILES. Active and inactive are the calls of the source. The rule behind the calls is not given here. Bounds are passed on as bounds.

In the case of `COc1cccc2c1C(=O)c1c(O)c3c(c(O)c1C2=O)C[C@@](O)(C(=O)CO)C[C@@H]3O[C@H]1C[C@H](N)[C@H](O)[C@H](C)O1` [DOXORUBICIN], the half-inhibitory concentration (IC50) in the assay with MOLT-3 turned out to be 0.04 µM; in assay [1], 0.64 µM; with HepG2, 0.37 µM.
With `O=C(OC[C@@H](OC(=O)c1ccccc1)[C@@H](COC(=O)c1ccccc1)OC(=O)c1ccccc1)c1ccccc1`, the outcome in the assay with A549 [2] and in the assay with HuCC-A1 was inactive. Further, the IC50 in the assay on HepG2 came out at 29 µM; with HL-60, 44 µM.
As for `O=C(OC[C@@H](O)[C@@H](O)COC(=O)/C(Cc1ccc(O)cc1)=N\O)/C(Cc1ccc(O)cc1)=N\O` [ASPERGILLUSOL A], the IC50 in the assay on MOLT-3 is 19 µM; in assay [1], 50 µM; in assay [3], 1060 µM; on Aromatase, more than 100 µM; in the assay with HepG2, more than 105 µM; in [4] it was 465 µM. The same molecule registered a half-maximal inhibitory concentration (IC50) in the assay on A549 [5] of 74 µM.
Regarding `OC[C@H]1NC[C@H](O)[C@@H](O)[C@@H]1O` [DUVOGLUSTAT], the IC50 is 0.45 µM in [3] and 222 µM in assay [4].
